From article PMC3773863 (Bioorganic & medicinal chemistry letters, 2013)

Key:
[1] = tested on: DU-145 prostate cancer cells; assay: NCI in vitro human tumor cell screen, DU-145; assay type: cell-based
Method in brief: (§1)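 NCI-60 panel screen. GI50 is the log concentration that […]. TGI is the log concentration giving total growth inhibition. LC50 is the log concentration needed to kill 50% of the test population.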

M14 melanoma cells = assay: NCI in vitro human tumor cell screen, M14; assay type: cell-based
Method in brief: as §1

[2] = tested on: RXF 393 renal cancer cells; assay: NCI in vitro human tumor cell screen, RXF 393; assay type: cell-based
Method in brief: as §1

[3] = tested on: SK-OV-3 ovarian cancer cells; assay: NCI in vitro human tumor cell screen, SK-OV-3; assay type: cell-based
Method in brief: as §1

[4] = target: pure porcine brain tubulin proteins (Sus scrofa, UniProt P02550+P02554); assay: In vitro tubulin polymerization assay; assay type: biochemical; conditions: GPEM buffer, 37 °C, absorbance 340 nm
[5] = tested on: OVCAR-3 ovarian cancer cells; assay: NCI in vitro human tumor cell screen, OVCAR-3; assay type: cell-based
Method in brief: as §1

NCI-H522 cells = assay: MTT anti-proliferation assay, NCI-H522; assay type: cell-based, human; conditions: read-out: IC50 proliferation of NCI-H522 cells, 48 h incubation
Method in brief: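 NCI-H522 cells in log-phase growth were exposed at 37 °C to test compound or DMSO vehicle in complete medium for 48 h. They were then given MTT (1 mg/mL in 1X PBS) for 2 h at 37 °C. Absorbance was read at 570 nm and corrected at 630 nm.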

[6] = tested on: MDA-MB-435 melanoma cells; assay: NCI in vitro human tumor cell screen, MDA-MB-435; assay type: cell-based
[7] = tested on: NCI/ADR-RES ovarian cancer cells; assay: NCI in vitro human tumor cell screen, NCI/ADR-RES; assay type: cell-based
Method in brief: as §1

[8] = tested on: Colo205 colon cancer cells; assay: NCI in vitro human tumor cell screen, Colo205; assay type: cell-based
Method in brief: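 NCI-60 panel screen. GI50 is the log concentration that […]. TGI is the log concentration giving total growth inhibition.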

SK-MEL-5 melanoma cells = assay: NCI in vitro human tumor cell screen, SK-MEL-5; assay type: cell-based
Method in brief: as §1

[9] = tested on: NCI-H522 non-small cell lung cancer cells; assay: NCI in vitro human tumor cell screen, NCI-H522; assay type: cell-based
SR leukemia cells = assay: NCI in vitro human tumor cell screen, SR; assay type: cell-based
SF-295 CNS cancer cells = assay: NCI in vitro human tumor cell screen, SF-295; assay type: cell-based
Method in brief: as §1

[10] = tested on: MDA-MB-468 breast cancer cells; assay: NCI in vitro human tumor cell screen, MDA-MB-468; assay type: cell-based
Method in brief: as §1

[11] = tested on: α-tubulin and β-tubulin in NCI-H522 cells; assay: In vivo tubulin assembly assay; assay type: cell-based, human; conditions: 24 h, 6h 10, 30, 100 nM, vincristine and paclitaxel 100 nM

Sequence of pure porcine brain tubulin proteins (P02550 whole entry): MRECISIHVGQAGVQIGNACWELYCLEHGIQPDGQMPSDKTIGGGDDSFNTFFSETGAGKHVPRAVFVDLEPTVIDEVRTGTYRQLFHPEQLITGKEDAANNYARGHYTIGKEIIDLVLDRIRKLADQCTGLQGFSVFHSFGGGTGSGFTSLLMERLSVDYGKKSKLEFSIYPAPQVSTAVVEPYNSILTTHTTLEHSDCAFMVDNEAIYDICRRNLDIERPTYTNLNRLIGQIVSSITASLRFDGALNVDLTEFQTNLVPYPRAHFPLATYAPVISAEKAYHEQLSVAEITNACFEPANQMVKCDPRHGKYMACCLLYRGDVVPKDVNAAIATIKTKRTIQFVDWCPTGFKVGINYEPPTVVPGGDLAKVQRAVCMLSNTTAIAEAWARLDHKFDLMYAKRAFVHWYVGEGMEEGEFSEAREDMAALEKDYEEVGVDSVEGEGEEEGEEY
Sequence of pure porcine brain tubulin proteins (P02554 whole entry): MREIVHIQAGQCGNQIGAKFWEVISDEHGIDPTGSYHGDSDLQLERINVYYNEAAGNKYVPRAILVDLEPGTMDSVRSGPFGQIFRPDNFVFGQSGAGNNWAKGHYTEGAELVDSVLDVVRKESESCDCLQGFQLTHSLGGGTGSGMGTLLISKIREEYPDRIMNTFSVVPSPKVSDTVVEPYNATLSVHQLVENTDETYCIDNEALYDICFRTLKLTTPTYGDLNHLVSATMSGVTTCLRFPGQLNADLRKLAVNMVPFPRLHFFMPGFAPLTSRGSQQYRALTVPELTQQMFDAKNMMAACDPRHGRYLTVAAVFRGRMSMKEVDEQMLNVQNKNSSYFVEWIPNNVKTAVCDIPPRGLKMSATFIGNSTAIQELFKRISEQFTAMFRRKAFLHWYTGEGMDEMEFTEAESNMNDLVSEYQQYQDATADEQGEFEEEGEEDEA

With “2-(3-hydroxy-5-methoxyphenyl)-6-pyrrolidin-1-ylquinolin-4-one [Compound 6h]” as the compound, how does the logGI50 [1] read?
Its logGI50 is −7.51.

What about the logLC50 [1] of the same compound?
Its logLC50 is >−4.00.

What about the logTGI [1] of the same compound?
The logTGI was −6.59.

What about the logGI50 (M14 melanoma cells) of the same compound?
The logGI50 was −7.52.

And the logLC50 (M14 melanoma cells)?
Its logLC50 is >−4.00.

And the logTGI (M14 melanoma cells)?
Its logTGI is −4.80.

And the logGI50 [2]?
Its logGI50 is −7.39.

What about the logLC50 [2] of the same compound?
Its logLC50 is >−4.00.

And the logTGI [2]?
The logTGI was −4.62.

And the logGI50 [3]?
The logGI50 was −7.63.

What about the logLC50 [3] of the same compound?
Its logLC50 is >−4.00.

What about the logTGI [3] of the same compound?
The logTGI was −4.60.

And the “effect on tubulin polymerization” value [4]?
Its value is “inhibited tubulin polymerization in a concentration-dependent manner”.

And the logGI50 [5]?
The logGI50 was −7.63.

And the logLC50 [5]?
The logLC50 was −5.19.

And the logTGI [5]?
The logTGI was −7.05.

And the IC50 (NCI-H522 cells)?
The IC50 was 0.0423 ± 0.0012 µM.

What about the logGI50 [6] of the same compound?
Its logGI50 is < −8.00.

And the logTGI [6]?
The logTGI was −7.53.

What about the logGI50 [7] of the same compound?
The logGI50 was −7.21.

And the logLC50 [7]?
Its logLC50 is >−4.00.

And the logTGI [7]?
The logTGI was −6.29.

What about the logGI50 [8] of the same compound?
Its logGI50 is −7.27.

What about the logTGI [8] of the same compound?
Its logTGI is −6.66.

And the logGI50 (SK-MEL-5 melanoma cells)?
The logGI50 was −7.61.

And the logLC50 (SK-MEL-5 melanoma cells)?
The logLC50 was −6.31.

And the logTGI (SK-MEL-5 melanoma cells)?
The logTGI was −7.18.

And the logGI50 [9]?
The logGI50 was < −8.00.

And the logLC50 [9]?
The logLC50 was −5.41.

What about the logTGI [9] of the same compound?
The logTGI was < −8.00.

What about the logGI50 (SR leukemia cells) of the same compound?
Its logGI50 is < −8.00.

What about the logLC50 (SR leukemia cells) of the same compound?
The logLC50 was >−4.00.

And the logTGI (SR leukemia cells)?
Its logTGI is > −4.00.

And the logGI50 (SF-295 CNS cancer cells)?
The logGI50 was −6.96.

And the logLC50 (SF-295 CNS cancer cells)?
The logLC50 was >−4.00.

What about the logTGI (SF-295 CNS cancer cells) of the same compound?
The logTGI was −4.95.

And the logGI50 [10]?
The logGI50 was −6.58.

What about the logLC50 [10] of the same compound?
The logLC50 was >−4.00.

And the logTGI [10]?
The logTGI was −5.70.

Which “effect on α-tubulin and β-tubulin in the cytoskeletal fraction” value [11] does the source give for `CC(=O)O[C@H]1C(=O)[C@@]2(C)[C@H]([C@H](OC(=O)c3ccccc3)[C@]3(O)C[C@H](OC(=O)[C@H](O)[C@@H](NC(=O)c4ccccc4)c4ccccc4)C(C)=C1C3(C)C)[C@]1(OC(C)=O)CO[C@@H]1C[C@@H]2O` [paclitaxel] here?
The value was “caused tubulin polymerization”.

For `CC[C@]1(O)C[C@@H]2CN(CCc3c([nH]c4ccccc34)[C@@](C(=O)OC)(c3cc4c(cc3OC)N(C)[C@H]3[C@@](O)(C(=O)OC)[C@H](OC(C)=O)[C@]5(CC)C=CCN6CC[C@]43[C@@H]65)C2)C1` [vinblastine], which “effect on tubulin polymerization” value [4] is on record?
Its value is “inhibited tubulin polymerization”.

`CC[C@]1(O)C[C@H]2CN(CCc3c([nH]c4ccccc34)[C@@](C(=O)OC)(c3cc4c(cc3OC)N(C=O)[C@H]3[C@@](O)(C(=O)OC)[C@H](OC(C)=O)[C@]5(CC)C=CCN6CC[C@]43[C@@H]65)C2)C1` [vincristine] was tested. Which “effect on tubulin polymerization” value [4] did it give?
Its value is “inhibited tubulin polymerization”.
